The values below come from paper PMC3061239 (Bioconjugate chemistry, 2010).

The conditions of data set [1]: 5 min; cited from earlier work.
A short description of data set [2]: Biodistribution of [^18F]7 in rats after i.v. injection. The note with it: for Distribution, blood / Distribution, bone / Distribution, brain / Distribution, fat / Distribution, heart / Distribution, kidney / Distribution, liver / Distribution, lung / Distribution, muscle / Distribution, pancreas / Distribution, spleen: male Sprague-Dawley rats, mean ± SD. Format: in vivo, Sprague-Dawley rats. In outline: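 Adult male Sprague-Dawley rats (170–250 g) under 2–3 % isoflurane/O2 received ~20–25 μCi/100 μL tracer (formulated in 3% HSA) via lateral tail vein. Killed at 5, 30, 60, 120 min, 4–8 rats per time; bone and fat taken only at 5 and 60 min (4 rats). Tissues weighed and gamma-counted alongside injectate standard dilution. Expressed as %ID/g, mean ± SD; Student's t-test.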

Data set [3] can be described thus: MicroPET imaging, myocardial tissue time-activity curves. The format is in vivo. As to conditions: male Sprague-Dawley rats.
Where [4] appears, read: 5 min post-i.v. injection, rats.

For `CCCCCCCCC([18F])CCCCC1CC1CC(=O)O` (racemic) [[^18F]FCPHA, trans-9-(RS)-[^18F]fluoro-3,4-(RS,RS) methyleneheptadecanoic acid], the “uptake in rat myocardium” value in data set [1] is on record as “approximately 1.5 %ID/gram tissue”.
As for `O=C(O)CCCCCCCCCCCCCCc1ccc(OCC[18F])cc1` [[^18F]7, 15-(4-(2-[^18F]fluoroethoxy)phenyl)pentadecanoic acid], in data set [2] (setting [4]), the “Ratio of activity heart:blood” value worked out at 2.55 and the “Ratio of activity heart:skeletal muscle” value is 8.3. Further, the “Uptake in heart at 30 min as percentage of the 5 min activity” value in data set [2] (30 min post injection vs 5 min, rats) amounted to 35%. Moreover, in data set [2] (120 min post injection, rats), the “Uptake in heart relative to blood” value is “approximately 1.4 fold”. In addition, in data set [2] (5 min post i.v. injection), the “Distribution, blood” value is on record as 0.76 ± 0.05 %ID/gram; the “Distribution, bone” value is given as 0.28 ± 0.01 %ID/gram; the “Distribution, brain” value came to 0.11 ± 0.01 %ID/gram; the “Distribution, fat” value was 0.14 ± 0.02 %ID/gram. Further, in data set [2] (5 min post i.v. injection), the “Distribution, heart” value came to 2.00 ± 0.44 %ID/gram; the “Distribution, kidney” value was 1.30 ± 0.09 %ID/gram; the “Distribution, liver” value was determined as 2.71 ± 0.37 %ID/gram; the “Distribution, lung” value was determined as 1.26 ± 0.32 %ID/gram. Besides, in data set [2] (5 min post i.v. injection), the “Distribution, muscle” value is 0.23 ± 0.03 %ID/gram; the “Distribution, pancreas” value was 0.73 ± 0.07 %ID/gram; the “Distribution, spleen” value is reported as 0.94 ± 0.05 %ID/gram. Moreover, in data set [2] (30 min post i.v. injection), the “Distribution, blood” value is reported as 0.75 ± 0.06 %ID/gram; the “Distribution, brain” value worked out at 0.13 ± 0.01 %ID/gram; the “Distribution, heart” value is recorded as 0.72 ± 0.10 %ID/gram; the “Distribution, kidney” value was found to be 1.26 ± 0.08 %ID/gram. Besides, in data set [2] (30 min post i.v. injection), the “Distribution, liver” value came out at 1.39 ± 0.09 %ID/gram; the “Distribution, lung” value is reported as 0.87 ± 0.06 %ID/gram; the “Distribution, muscle” value came out at 0.24 ± 0.04 %ID/gram; the “Distribution, pancreas” value is recorded as 0.50 ± 0.03 %ID/gram. Moreover, the “Distribution, spleen” value in data set [2] (30 min post i.v. injection) stood at 0.63 ± 0.07 %ID/gram. In data set [2] (60 min post i.v. injection), the “Distribution, blood” value is reported as 0.56 ± 0.06 %ID/gram; the “Distribution, bone” value came out at 0.33 ± 0.06 %ID/gram; the “Distribution, brain” value amounted to 0.10 ± 0.01 %ID/gram; the “Distribution, fat” value turned out to be 0.17 ± 0.01 %ID/gram. Also, in data set [2] (60 min post i.v. injection), the “Distribution, heart” value was 0.86 ± 0.28 %ID/gram; the “Distribution, kidney” value stood at 1.02 ± 0.15 %ID/gram; the “Distribution, liver” value is listed as 0.81 ± 0.10 %ID/gram; the “Distribution, lung” value is on record as 0.95 ± 0.27 %ID/gram. In data set [2] (60 min post i.v. injection), the “Distribution, muscle” value was found to be 0.21 ± 0.02 %ID/gram; the “Distribution, pancreas” value is 0.42 ± 0.04 %ID/gram; the “Distribution, spleen” value is on record as 0.57 ± 0.11 %ID/gram. Also, in data set [2] (120 min post i.v. injection), the “Distribution, blood” value worked out at 0.26 ± 0.06 %ID/gram; the “Distribution, brain” value stood at 0.06 ± 0.01 %ID/gram; the “Distribution, heart” value is on record as 0.34 ± 0.04 %ID/gram; the “Distribution, kidney” value is 0.52 ± 0.07 %ID/gram. Further, in data set [2] (120 min post i.v. injection), the “Distribution, liver” value is reported as 0.49 ± 0.07 %ID/gram; the “Distribution, lung” value is reported as 0.52 ± 0.06 %ID/gram; the “Distribution, muscle” value worked out at 0.12 ± 0.01 %ID/gram; the “Distribution, pancreas” value turned out to be 0.28 ± 0.02 %ID/gram. Besides, the “Distribution, spleen” value in data set [2] (120 min post i.v. injection) is reported as 0.40 ± 0.06 %ID/gram. The “metabolic defluorination (bone activity)” value in data set [2] (bone activity between 5 and 60 min, rats) was “no significant metabolic defluorination”. Further, the “Increase of activity in fat” value in data set [2] (from 5 to 60 min, rats, P = 0.04) came to 20%. In addition, in data set [3], the “accumulation in bone on PET images” value is listed as “no evidence of accumulation in bone”.
